Experimental data published in ChEMBL document CHEMBL1122187, “Synthesis and antiviral activity of certain carbamoylpyrrolopyrimidine and pyrazolopyrimidine nucleosides” (1982).

Legend:
Vero [1] = assay: In vitro antiviral activity against parainfluenza type 3(para 3) virus was determined in african green monkey kidney (vero,V) expressed as virus rating; assay type: functional, Chlorocebus sabaeus
Procedure, shortened: (§1)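 Cell monolayers (18 h) infected with 320 TCID50 of virus. Compound was added within 15–30 min at half-log dilutions from 1000 to 1 μg/mL. After 72 h at 37 °C in 5% CO2, CPE was scored 0–4 by microscopy. VR = sum of (virus control − treated) scores, halved at partially toxic levels, divided by 10 × test cups per drug level.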

Vero [2] = assay: In vitro antiviral activity against vaccinia(VV) virus was determined in african green monkey kidney (vero,V) expressed as virus rating; assay type: functional, Chlorocebus sabaeus; procedure, shortened: as §1
Vero [3] = assay: In vitro antiviral activity against herpes simplex type 1 (HSV-1) virus was determined in african green monkey kidney (vero,V) expressed as virus rating; assay type: functional, Chlorocebus sabaeus; procedure, shortened: as §1
HEp-2 [4] = assay: In vitro antiviral activity against herpes simplex type 1 (HSV-1) virus was determined in human laryngeal epithelioma (HEp-2,H)expressed as virus rating. Toxic level(320 ug/mL); assay type: functional; procedure, shortened: as §1
HEp-2 [5] = assay: In vitro antiviral activity against parainfluenza type 3 (para 3) virus was determined in human laryngeal epithelioma (HEp-2,H)expressed as virus rating. Toxic level(320 ug/mL); assay type: functional; procedure, shortened: as §1
HEp-2 [6] = assay: In vitro antiviral activity against vaccinia(VV) virus was determined in human laryngeal epithelioma (HEp-2,H)expressed as virus rating. Toxic level(320 ug/mL); assay type: functional; procedure, shortened: as §1
Vero [7] = assay: In vitro antiviral activity against vaccinia(VV) virus was determined in african green monkey kidney (vero,V) expressed as virus rating. Toxic level(>1000 ug/mL); assay type: functional, Chlorocebus sabaeus; procedure, shortened: as §1
Vero [8] = assay: In vitro antiviral activity against herpes simplex type 1 (HSV-1) virus was determined in african green monkey kidney (vero,V) expressed as virus rating. Toxic level(>1000 ug/mL); assay type: functional, Chlorocebus sabaeus; procedure, shortened: as §1
Vero [9] = assay: In vitro antiviral activity against parainfluenza type 3(para 3) virus was determined in african green monkey kidney (vero,V) expressed as virus rating. Toxic level(>1000 ug/mL); assay type: functional, Chlorocebus sabaeus; procedure, shortened: as §1
Vero [10] = assay: Percentage plaque reduction was determined against pichinde(PICH) virus in african green monkey kidney (vero,V).Toxic level(32 ug/mL); 61-90; assay type: functional, Chlorocebus sabaeus
Procedure, shortened: (§2)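 Infected Vero 24-well monolayers: virus adsorbed 1 h at 37 °C, then overlaid with agar holding dilutions of compound and incubated again at 37 °C with CO₂. Plaques were stained with crystal violet and counted. Inhibition was scored as % plaque reduction bands (10-30%, 31-60%, 61-90%), each tied to a drug concentration range.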

Vero [11] = assay: Percentage plaque reduction was determined against rift valley fever(RVF) virus in african green monkey kidney (vero,V) at a conc of 25-100 ug/mL. Toxic level(32 ug/mL); 61-90; assay type: functional, Chlorocebus sabaeus
Vero [12] = assay: Percentage plaque reduction was determined against venezuelan equine encephalitis (VEE) virus in african green monkey kidney (vero,V) at a conc of 100-250 ug/mL. Toxic level(32 ug/mL); assay type: functional, Chlorocebus sabaeus
Vero [13] = assay: Percentage plaque reduction was determined against venezuelan equine encephalitis (VEE) virus in african green monkey kidney (vero,V) at a conc of 25-100 ug/mL. Toxic level(32 ug/mL); assay type: functional, Chlorocebus sabaeus
Vero [14] = assay: Percentage plaque reduction was determined against Sandfly fever (SF) virus in african green monkey kidney (vero,V) at a conc of 250-500 ug/mL; 10-30; assay type: functional, Chlorocebus sabaeus
Vero [15] = assay: In vitro antiviral activity against parainfluenza type 3(para 3) virus was determined in african green monkey kidney (vero,V) expressed as virus rating. Toxic level(32 ug/mL); assay type: functional, Chlorocebus sabaeus; procedure, shortened: as §1
Vero [16] = assay: Percentage plaque reduction was determined against yellow fever(YF) virus in african green monkey kidney (vero,V).Toxic level(32 ug/mL); 61-90; assay type: functional, Chlorocebus sabaeus
Vero [17] = assay: Percentage plaque reduction was determined against venezuelan equine encephalitis (VEE) virus in african green monkey kidney (vero,V) at a conc of 250-500 ug/mL. Toxic level(32 ug/mL); assay type: functional, Chlorocebus sabaeus
Vero [18] = assay: Percentage plaque reduction was determined against venezuelan equine encephalitis (VEE) virus in african green monkey kidney (vero,V) at a conc of <25 ug/mL. Toxic level(32 ug/mL); assay type: functional, Chlorocebus sabaeus
Vero [19] = assay: In vitro antiviral activity against herpes simplex type 1 (HSV-1) virus was determined in african green monkey kidney (vero,V) expressed as virus rating. Toxic level(32 ug/mL); assay type: functional, Chlorocebus sabaeus; procedure, shortened: as §1
Vero [20] = assay: Percentage plaque reduction was determined against pichinde(PICH) virus in african green monkey kidney (vero,V).Toxic level(320 ug/mL); assay type: functional, Chlorocebus sabaeus; procedure, shortened: as §2
Vero [21] = assay: Percentage plaque reduction was determined against pichinde(PICH) virus in african green monkey kidney (vero,V).; assay type: functional, Chlorocebus sabaeus; procedure, shortened: as §2
Vero [22] = assay: In vitro antiviral activity against herpes simplex type 1 (HSV-1) virus was determined in african green monkey kidney (vero,V) expressed as virus rating. Toxic level(320 ug/mL); assay type: functional, Chlorocebus sabaeus; procedure, shortened: as §1
Vero [23] = assay: In vitro antiviral activity against parainfluenza type 3(para 3) virus was determined in african green monkey kidney (vero,V) expressed as virus rating. Toxic level(320 ug/mL); assay type: functional, Chlorocebus sabaeus; procedure, shortened: as §1
Vero [24] = assay: Percentage plaque reduction was determined against rift valley fever(RVF) virus in african green monkey kidney (vero,V) at a conc of <25 ug/mL. Toxic level(320 ug/mL); assay type: functional, Chlorocebus sabaeus
Vero [25] = assay: Percentage plaque reduction was determined against venezuelan equine encephalitis (VEE) virus in african green monkey kidney (vero,V) at a conc of 250-500 ug/mL. Toxic level(320 ug/mL); assay type: functional, Chlorocebus sabaeus
Vero [26] = assay: Percentage plaque reduction was determined against Sandfly fever (SF) virus in african green monkey kidney (vero,V) at a conc of 25-100 ug/mL. Toxic level(320 ug/mL); assay type: functional, Chlorocebus sabaeus

CSc1ncnc2c([C@@H]3O[C@H](CO)[C@@H](O)[C@H]3O)n[nH]c12
Virus rating (Vero [1]): 1.3
Virus rating (Vero [2]): 1.4
Virus rating (Vero [3]): 0.8

NC(=O)c1ncnc2c1cnn2C1O[C@H](CO)[C@@H](O)[C@H]1O (stereo partly specified)
Virus rating (HEp-2 [4]): 0
Virus rating (HEp-2 [5]): 0
Virus rating (HEp-2 [6]): 0.2
Virus rating (Vero [7]): 0
Virus rating (Vero [8]): 0
Virus rating (Vero [9]): 0

O=C1N=CN=C2C1C=CN2C1O[C@H](CO)[C@@H](O)[C@H]1O (stereo partly specified)
Plaque reduction (Vero [10]): 61%
Plaque reduction (Vero [11]): 61%
Plaque reduction (Vero [12]): 0%
Plaque reduction (Vero [13]): 0%
Plaque reduction (Vero [14]): 10%
Virus rating (Vero [15]): 0
Plaque reduction (Vero [16]): 61%
Plaque reduction (Vero [17]): 0%
Plaque reduction (Vero [18]): 0%
Virus rating (Vero [19]): 0

OC[C@H]1OC(n2ccc3c(Cl)ncnc32)[C@H](O)[C@@H]1O (stereo partly specified)
Plaque reduction (Vero [20]): >90%
Plaque reduction (Vero [21]): >90%
Virus rating (Vero [22]): 0.2
Virus rating (Vero [23]): 0.1
Plaque reduction (Vero [24]): >90%
Plaque reduction (Vero [25]): 0%
Plaque reduction (Vero [26]): 90%
